Compounds with a hit are over-represented: about 2.9% of the library has one in this group of screens.
M18AAP inhibitor – blocks P. falciparum M18 aspartyl aminopeptidase; recombinant PfM18AAP, H-Glu-NHMec fluorogenic cleavage; 290,000 compounds, 1.2% hits; inhibition, % at 7.35 µM;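 active = inhibition above the campaign mean inhibition over all tested compounds plus 3 SD, cut at about 28% in these data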
RanGTP-Impb inh – inhibitors of RanGTP-importin-beta interaction, primary screen, biochemical, FRET, CFP-Ran, YFP-importin-beta, homogeneous; cell-free CFP-Ran/YFP-importin-beta FRET ratio; inhibition, % (test concentration not listed); 300,000 compounds, 1.1% hits;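 active = more than half of the replicate wells show a fall in the fluorescence ratio signal beyond about 16%, limit read from the data, passing the limit was not always enough; inconclusive = exactly half of the replicate wells pass the set limit; inactive = fewer than half of replicates pass the limit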
Hck-Nef inh – blocks Nef-activated human Hck kinase. P08631. Recombinant Hck-YEEI plus Nef, Z-Lyte FRET kinase assay. inhibition, % at 20 µM. 220,000 compounds, 0.68% hits;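 active = Hck-Nef kinase inhibition above about 50%, limit read from the data; inactive = inhibition below that limit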
Runt-SMMHC FRET – inhibitors of human RUNX1 Runt domain binding to CBFb-SMMHC; Q01196+Q13951; Cerulean-Runt/Venus-CBFb-SMMHC FRET ratio 530/480, 1 h; inhibition, % at 20 µM; 220,000 compounds, 0.74% hits;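 active = mean inhibition across duplicate retests at 20 µM reaching about 50%, limit read from the data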;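 note: inhibitors lower the FRET ratio by blocking Runt binding to CBFb-SMMHC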
Runt-CBFb FRET – blocks binding of human RUNX1 Runt domain to CBFb; Q01196+Q13951; Cerulean-Runt/Venus-CBFb FRET ratio 530/480, 1 h; inhibition, % at 20 µM; 220,000 compounds, 0.46% hits; AID 1496;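 active = inhibition over about 50% at 20 µM in the single-dose screen, limit read from the data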
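Measured by: fluorescence energy transfer, 422 nm excitation, 530/480 nm emission; Assay system: Cerulean-Runt domain; Medium: Tris pH 7.5 buffer with BSA; Measure: loss of energy transfer signal; Controls: 5 µM unlabeled CBFb as full-inhibition high control; Incubation: protein complex preformed 1 h, compound exposure 1 h, room temperature, dark.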
RBBP9 inhibitor – blocks human serine hydrolase RBBP9; O75884; recombinant RBBP9, FP-Rh probe fluorescence polarization; inhibition, % at 7.94 µM; 220,000 compounds, 0.2% hits; AID 1515;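 active = inhibition above the campaign mean of all tested compounds plus 3 SD, cut at about 14% in these data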
Target sequence (O75884 whole entry, looked up): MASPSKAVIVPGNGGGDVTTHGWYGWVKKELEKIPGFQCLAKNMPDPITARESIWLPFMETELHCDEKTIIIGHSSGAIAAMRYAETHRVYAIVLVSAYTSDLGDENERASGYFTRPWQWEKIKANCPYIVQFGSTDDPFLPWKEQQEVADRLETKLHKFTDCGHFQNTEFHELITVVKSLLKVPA
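Test system – recombinant human RBBP9 · Input – RBBP9 2.5 µM in dispensing solution, pre-mixing · Medium – Tris buffer pH 8.0, NaCl, Pluronic · Schedule – preincubation 30 min plus labeling 45 min at 25 °C · Measured by – fluorescence polarization · Measure – % inhibition · Controls – DMSO and no-protein wells · Replicates – one well per compound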
Each line names hits and unclear results; the compound was inactive in the other large screens.

Brc1ccc(-c2ccc(/C=N/Nc3nc4ccccc4[nH]3)o2)cc1	RanGTP-Impb inh 63.6
O=C(Cc1ccc(F)cc1)Nc1nnc(SCC(=O)NC2CCCC2)s1	RanGTP-Impb inh 27
O=[N+]([O-])c1ccccc1Oc1ncccc1[N+](=O)[O-]	none
Cc1ccc(OCCC(=O)OCC(=O)Nc2ccccc2)cc1	none (no result: Hck-Nef inh, Runt-SMMHC FRET, Runt-CBFb FRET, RBBP9 inhibitor)
Cc1cc(NC(=O)CCC(=O)N(c2ccccc2)C(C(=O)NC2CCCC2)c2ccccc2F)no1 (stereo unspecified)	none (no result: Hck-Nef inh, Runt-SMMHC FRET, Runt-CBFb FRET, RBBP9 inhibitor)
NC(=O)c1ccccc1N/C=C/C(=O)c1ccc(Cl)cc1Cl	RanGTP-Impb inh 43.9
COc1ccc(C2C(C#N)=C(N)OC(C(C)(C)C)=C2C#N)cc1OC (stereo unspecified)	none
CCN(CC)S(=O)(=O)c1cccc(-n2c(O)c(C=Nc3ccccc3C(=O)O)c3ccccc3c2=O)c1	none
CC(C)OC(=O)CSc1nnc2n1C(C)(C)Cc1ccccc1-2	Runt-SMMHC FRET 131.7, Runt-CBFb FRET 121.0
CN1CCc2c(sc(NC(=O)c3ccc(C(=O)c4ccccc4)cc3)c2C(N)=O)C1	none (no result: Hck-Nef inh, Runt-SMMHC FRET, Runt-CBFb FRET, RBBP9 inhibitor)
CCC(C)(C)NC(=O)c1ccc2c(c1)N(CC(=O)NC1CCCC1)C(=O)C(C)(C)O2	none (no result: Hck-Nef inh, Runt-SMMHC FRET, Runt-CBFb FRET, RBBP9 inhibitor)
Cc1cc[n+](-c2[nH]c(=O)sc2/C=N/N=C(\[O-])c2ccncc2)cc1C	M18AAP inhibitor 29 (no result: Hck-Nef inh, Runt-SMMHC FRET, Runt-CBFb FRET, RBBP9 inhibitor)
Cc1cc(-c2cccs2)c(C#N)c(=S)[nH]1	none
O=C(O)CCCCC1CCSS1 (stereo unspecified)	Hck-Nef inh 101
CCOC(=O)C1=CN(Cc2ccc(OC)cc2)C=C(C(=O)OCC)C1c1cccs1	Hck-Nef inh 57.9
CCN1CCCc2cc(CN(CCN3CCOCC3)C(=S)Nc3ccc(OC)c(Cl)c3)ccc21	none
CN(C)C(CNC(=O)CCc1c[nH]c2ccccc12)c1ccccc1 (stereo unspecified)	none (no result: Hck-Nef inh, Runt-SMMHC FRET, Runt-CBFb FRET, RBBP9 inhibitor)
C/C(CC(=O)Nc1ccc(N(C)C)cc1)=N\NC(=O)c1ccc(C(C)(C)C)cc1	none (no result: Hck-Nef inh, Runt-SMMHC FRET, Runt-CBFb FRET, RBBP9 inhibitor)
COc1cccc2c1C(=O)c1c(O)c3c(c(O)c1C2=O)C[C@@](O)(C(=O)CO)C[C@@H]3O[C@H]1C[C@H](N)[C@H](O)[C@H](C)O1	M18AAP inhibitor 28
CC(C(=O)O)N1C(=O)C2C3c4ccccc4C(c4ccccc43)[C@@H]2C1=O (stereo partly specified)	none (no result: Hck-Nef inh, Runt-SMMHC FRET, Runt-CBFb FRET, RBBP9 inhibitor)
O=C1NC(=S)S/C1=C\c1ccc2ccccc2c1	none (no result: Hck-Nef inh, Runt-SMMHC FRET, Runt-CBFb FRET, RBBP9 inhibitor)
CCOC(=O)/C(=N\Nc1ccccc1[N+](=O)[O-])c1csc(N)n1	none
Cc1cccn2c(=O)c3cc(C(=O)NCC4CCCO4)c(=N)n(Cc4cccnc4)c3nc12 (stereo unspecified)	Hck-Nef inh 118.5, Runt-SMMHC FRET 57.4 (not shown: RanGTP-Impb inh)
COc1ccc(N=Cc2cc3c(cc2O)OC(N)=C(C#N)C3c2ccccc2)cc1 (stereo unspecified)	Runt-SMMHC FRET 87.6
O=Cc1coc2c(ccc3ccccc32)c1=O	RanGTP-Impb inh 37.0 (no result: Hck-Nef inh, Runt-SMMHC FRET, Runt-CBFb FRET, RBBP9 inhibitor)
NNC(=S)Nc1ccc(S(=O)(=O)N2CCOCC2)cc1	none
CC1Cc2c([nH]c3ccccc23)C2c3ccccc3CN12 (stereo unspecified)	none (no result: Hck-Nef inh, Runt-SMMHC FRET, Runt-CBFb FRET, RBBP9 inhibitor)
C=CCn1c(NC(=O)c2ccc(Br)o2)c(S(=O)(=O)c2ccccc2)c2nc3ccccc3nc21	RanGTP-Impb inh 44.9
O=C(Cn1nnc(-c2ccc(F)cc2)n1)OCC(=O)c1ccccc1	RanGTP-Impb inh 19.9
CCOc1ccc2nc(NCCNC(=O)Nc3cccc(C)c3)c(C#N)cc2c1	Runt-CBFb FRET 88
COc1ccc2cc(C#N)c(N3CCOCC3)nc2c1	none (no result: Hck-Nef inh, Runt-SMMHC FRET, Runt-CBFb FRET, RBBP9 inhibitor)
CCOC(=O)/C(C#N)=C1/C=C(C)c2ccccc2N1	Runt-SMMHC FRET 90.9
CN1CCN(C(=O)C(N)Cc2ccccc2)CC1 (stereo unspecified)	none
COCCCN(C(=O)c1cc(-c2ccco2)nc2ccccc12)c1c(N)n(Cc2ccccc2)c(=O)[nH]c1=O	none (no result: M18AAP inhibitor, Hck-Nef inh, Runt-SMMHC FRET, Runt-CBFb FRET, RBBP9 inhibitor)
Nc1nonc1-n1nnc(C(=O)N/N=C/c2ccoc2)c1-c1ccccc1	none (no result: Hck-Nef inh, Runt-SMMHC FRET, Runt-CBFb FRET, RBBP9 inhibitor)

Source: PubChem BioAssay (several laboratories)
